According to ChEMBL document CHEMBL5724801, “EUbOPEN Chemogenomics Library - Multiplex” (2024):
Several values for one entry are separate records, joined by “and”; a condition that tells them apart may be missing. Equal entries are not always repeated.

The molecules below were run on HEK-293T (assay: Multiplex assay against HEK293T). Details: human, 12 h, 1 µM, compound concentration 1 uM.
Type: toxicity, cell-based
Procedure, shortened: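 Compound was added to live cells that had been stained at seeding with Hoechst33342, BioTracker Green Microtubule Cytoskeleton Dye, MitoTracker Red and Annexin V Alexa Fluor 680, and imaging followed on a CQ1 microscope at 37°C and 5% CO2. CellPathfinder machine-learning gating divided cells into Hoechst high-intensity objects or normal cells, normal cells into healthy, pyknosed or fragmented nuclei, and pyknosed cells into mitotic or apoptotic. Tubulin, mitochondrial-mass and membrane-permeability phenotypes are per cents of healthy-nucleus cells.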

SMILES	Population Apoptotic (%)	Population Fragmented Nuclei (%)	Population Healthy Nuclei (%)	Population Hoechst High Intensity Objects (%)	Population Membrane Permeable-Phenotype (%)	Population Mitochondria Different-Phenotype (%)	Population Mitotic Cells (%)	Population Normal (%)	Population Pyknosed Nuclei (%)	Population Tubulin-Different-Phenotype (%)
Cc1cnc(-c2cc(N3CCN(C(=O)CCS(C)(=O)=O)CC3)ncc2Cl)c(C)c1	29% and 42%	6%	76% and 75%	4% and 9%	0	50% and 69%	70% and 57%	95% and 90%	16% and 17%	33% and 24%
COc1cc(N2CCN(C)CC2)ccc1Nc1nccc(-c2cn(C)c3cnccc23)n1	10.14% and 10.53%	3.23% and 1.83%	–	0%	0	–	89.86% and 89.47%	100%	31.8% and 87.16%	–
O=C(O)C(F)(F)F.O=C1NC(=O)/C(=C/c2c[nH]c(=O)c(-c3ccc(N4CCNCC4)nc3)c2)S1	11.41% and 11.65%	1.85% and 6.98%	–	0%	–	–	88.59% and 88.35%	100%	39.31% and 79.84%	–
Cc1nc2ccc(Oc3ccc(F)cc3)cc2c(=O)n1C[C@H]1CCCN(C(C)C)C1.Cl	40% and 61%	7% and 5%	80% and 70%	–	0	50% and 69%	60% and 38%	93% and 72%	11% and 24%	42% and 34%

Same assay, conditions: human, 12 h, 1 µM, compound concentration 1 uM

SMILES	Total Cell Count
Cc1cnc(-c2cc(N3CCN(C(=O)CCS(C)(=O)=O)CC3)ncc2Cl)c(C)c1	276 and 294
O=C(O)C(F)(F)F.O=C1NC(=O)/C(=C/c2c[nH]c(=O)c(-c3ccc(N4CCNCC4)nc3)c2)S1	379 and 129
Cc1nc2ccc(Oc3ccc(F)cc3)cc2c(=O)n1C[C@H]1CCCN(C(C)C)C1.Cl	381 and 204

Same assay, conditions: human, 12 h, 10 µM, compound concentration 10 uM

SMILES	Population Apoptotic (%)	Population Fragmented Nuclei (%)	Population Healthy Nuclei (%)	Population Hoechst High Intensity Objects (%)	Population Membrane Permeable-Phenotype (%)	Population Mitochondria Different-Phenotype (%)	Population Mitotic Cells (%)	Population Normal (%)	Population Pyknosed Nuclei (%)	Population Tubulin-Different-Phenotype (%)
Cc1cnc(-c2cc(N3CCN(C(=O)CCS(C)(=O)=O)CC3)ncc2Cl)c(C)c1	42% and 45%	7%	82% and 75%	10% and 7%	0%	47% and 70%	57% and 54%	89% and 92%	10% and 17%	40% and 39%
COc1cc(N2CCN(C)CC2)ccc1Nc1nccc(-c2cn(C)c3cnccc23)n1	19.35% and 16.13%	1.59% and 4.51%	–	0%	0.4% and 2.94%	–	80.65% and 83.87%	100%	–	–
O=C(O)C(F)(F)F.O=C1NC(=O)/C(=C/c2c[nH]c(=O)c(-c3ccc(N4CCNCC4)nc3)c2)S1	6.85% and 12.69%	2.2% and 4.57%	57.69% and 27.41%	0.27% and 0%	0.95% and 0%	–	93.15% and 87.31%	99.73% and 100%	40.11% and 68.02%	–
Cc1nc2ccc(Oc3ccc(F)cc3)cc2c(=O)n1C[C@H]1CCCN(C(C)C)C1.Cl	54% and 61%	7% and 8%	78% and 74%	17% and 20%	0%	81% and 94%	45% and 38%	82% and 79%	13% and 17%	76% and 73%

Same assay, conditions: human, 12 h, 10 µM, compound concentration 10 uM

SMILES	Total Cell Count
Cc1cnc(-c2cc(N3CCN(C(=O)CCS(C)(=O)=O)CC3)ncc2Cl)c(C)c1	409 and 288
COc1cc(N2CCN(C)CC2)ccc1Nc1nccc(-c2cn(C)c3cnccc23)n1	314 and 133
O=C(O)C(F)(F)F.O=C1NC(=O)/C(=C/c2c[nH]c(=O)c(-c3ccc(N4CCNCC4)nc3)c2)S1	365 and 197
Cc1nc2ccc(Oc3ccc(F)cc3)cc2c(=O)n1C[C@H]1CCCN(C(C)C)C1.Cl	405 and 310

Same assay, conditions: human, 24 h, 1 µM, compound concentration 1 uM

SMILES	Population Apoptotic (%)	Population Fragmented Nuclei (%)	Population Healthy Nuclei (%)	Population Hoechst High Intensity Objects (%)	Population Membrane Permeable-Phenotype (%)	Population Mitochondria Different-Phenotype (%)	Population Mitotic Cells (%)	Population Normal (%)	Population Pyknosed Nuclei (%)	Population Tubulin-Different-Phenotype (%)
Cc1cnc(-c2cc(N3CCN(C(=O)CCS(C)(=O)=O)CC3)ncc2Cl)c(C)c1	36% and 40%	8% and 7%	78% and 83%	2% and 6%	1% and 0%	30% and 36%	63% and 60%	97% and 93%	12% and 9%	21% and 13%
COc1cc(N2CCN(C)CC2)ccc1Nc1nccc(-c2cn(C)c3cnccc23)n1	19.27% and 15.66%	1.54% and 3.91%	81.64% and 31.25%	0%	1.13% and 2.5%	11.15% and 10%	80.73% and 84.34%	100%	–	12.1% and 5%
O=C(O)C(F)(F)F.O=C1NC(=O)/C(=C/c2c[nH]c(=O)c(-c3ccc(N4CCNCC4)nc3)c2)S1	17.05% and 22.22%	1.89% and 2.88%	75.95% and 25.9%	0.17% and 0%	1.13% and 0%	18.1% and 11.11%	82.95% and 77.78%	99.83% and 100%	–	–
Cc1nc2ccc(Oc3ccc(F)cc3)cc2c(=O)n1C[C@H]1CCCN(C(C)C)C1.Cl	31% and 37%	11%	80% and 72%	–	0%	36% and 52%	68% and 62%	95% and 77%	8% and 16%	27% and 20%

Same assay, conditions: human, 24 h, 1 µM, compound concentration 1 uM

SMILES	Total Cell Count
Cc1cnc(-c2cc(N3CCN(C(=O)CCS(C)(=O)=O)CC3)ncc2Cl)c(C)c1	368 and 413
Cc1nc2ccc(Oc3ccc(F)cc3)cc2c(=O)n1C[C@H]1CCCN(C(C)C)C1.Cl	553 and 281

Same assay, conditions: human, 24 h, 10 µM, compound concentration 10 uM

SMILES	Population Apoptotic (%)	Population Fragmented Nuclei (%)	Population Healthy Nuclei (%)	Population Hoechst High Intensity Objects (%)	Population Membrane Permeable-Phenotype (%)	Population Mitochondria Different-Phenotype (%)	Population Mitotic Cells (%)	Population Normal (%)	Population Pyknosed Nuclei (%)	Population Tubulin-Different-Phenotype (%)
Cc1cnc(-c2cc(N3CCN(C(=O)CCS(C)(=O)=O)CC3)ncc2Cl)c(C)c1	33% and 51%	15% and 7%	76% and 80%	5%	0%	29% and 47%	66% and 48%	94%	8% and 12%	31% and 22%
COc1cc(N2CCN(C)CC2)ccc1Nc1nccc(-c2cn(C)c3cnccc23)n1	27.27% and 28.81%	2.49% and 1.67%	87.23% and 49.17%	0%	1.07% and 6.78%	7.5% and 3.39%	72.73% and 71.19%	100%	–	26.07% and 10.17%
O=C(O)C(F)(F)F.O=C1NC(=O)/C(=C/c2c[nH]c(=O)c(-c3ccc(N4CCNCC4)nc3)c2)S1	8.74% and 7.63%	1.47% and 3.95%	81.67% and 49.41%	0.16% and 0.39%	1% and 0.8%	11.22% and 10.4%	91.26% and 92.37%	99.84% and 99.61%	16.86% and 46.64%	10.02% and 1.6%
Cc1nc2ccc(Oc3ccc(F)cc3)cc2c(=O)n1C[C@H]1CCCN(C(C)C)C1.Cl	49% and 68%	10% and 11%	73% and 75%	12% and 23%	3% and 0%	67% and 88%	50% and 31%	87% and 76%	15% and 12%	70% and 68%

Same assay, conditions: human, 24 h, 10 µM, compound concentration 10 uM

SMILES	Total Cell Count
Cc1cnc(-c2cc(N3CCN(C(=O)CCS(C)(=O)=O)CC3)ncc2Cl)c(C)c1	550 and 392
COc1cc(N2CCN(C)CC2)ccc1Nc1nccc(-c2cn(C)c3cnccc23)n1	321 and 120
O=C(O)C(F)(F)F.O=C1NC(=O)/C(=C/c2c[nH]c(=O)c(-c3ccc(N4CCNCC4)nc3)c2)S1	612 and 254
Cc1nc2ccc(Oc3ccc(F)cc3)cc2c(=O)n1C[C@H]1CCCN(C(C)C)C1.Cl	525 and 334

Same assay, conditions: human, 48 h, 1 µM, compound concentration 1 uM

SMILES	Population Apoptotic (%)	Population Fragmented Nuclei (%)	Population Healthy Nuclei (%)	Population Hoechst High Intensity Objects (%)	Population Membrane Permeable-Phenotype (%)	Population Mitochondria Different-Phenotype (%)	Population Mitotic Cells (%)	Population Normal (%)	Population Pyknosed Nuclei (%)	Population Tubulin-Different-Phenotype (%)
Cc1cnc(-c2cc(N3CCN(C(=O)CCS(C)(=O)=O)CC3)ncc2Cl)c(C)c1	27% and 34%	17% and 14%	76% and 78%	1% and 2%	1% and 0%	17% and 22%	72% and 65%	98% and 97%	6%	10% and 6%
COc1cc(N2CCN(C)CC2)ccc1Nc1nccc(-c2cn(C)c3cnccc23)n1	7.58% and 13.11%	2.6% and 3.77%	85.55% and 57.86%	0.09% and 0.62%	3.57% and 0%	18.99% and 33.7%	92.42% and 86.89%	99.91% and 99.38%	–	–
O=C(O)C(F)(F)F.O=C1NC(=O)/C(=C/c2c[nH]c(=O)c(-c3ccc(N4CCNCC4)nc3)c2)S1	6.45% and 15.87%	2.67% and 3.98%	86.14% and 60.23%	0.07% and 0%	4.02% and 0.94%	12.07% and 19.81%	93.55% and 84.13%	99.93% and 100%	–	–
Cc1nc2ccc(Oc3ccc(F)cc3)cc2c(=O)n1C[C@H]1CCCN(C(C)C)C1.Cl	27% and 60%	19% and 13%	75% and 80%	1% and 7%	1% and 0%	22% and 36%	72% and 39%	98% and 92%	5% and 6%	14%

Same assay, conditions: human, 48 h, 1 µM, compound concentration 1 uM

SMILES	Total Cell Count
Cc1cnc(-c2cc(N3CCN(C(=O)CCS(C)(=O)=O)CC3)ncc2Cl)c(C)c1	718 and 595
Cc1nc2ccc(Oc3ccc(F)cc3)cc2c(=O)n1C[C@H]1CCCN(C(C)C)C1.Cl	901 and 380

Same assay, conditions: human, 48 h, 10 µM, compound concentration 10 uM

SMILES	Population Apoptotic (%)	Population Fragmented Nuclei (%)	Population Healthy Nuclei (%)	Population Hoechst High Intensity Objects (%)	Population Membrane Permeable-Phenotype (%)	Population Mitochondria Different-Phenotype (%)	Population Mitotic Cells (%)	Population Normal (%)	Population Pyknosed Nuclei (%)	Population Tubulin-Different-Phenotype (%)
Cc1cnc(-c2cc(N3CCN(C(=O)CCS(C)(=O)=O)CC3)ncc2Cl)c(C)c1	25% and 36%	14%	78% and 77%	4% and 3%	0%	23% and 32%	74% and 63%	95% and 96%	7% and 8%	17% and 15%
COc1cc(N2CCN(C)CC2)ccc1Nc1nccc(-c2cn(C)c3cnccc23)n1	20% and 25%	4.38% and 4.51%	87.29% and 74.44%	0%	2.86% and 0%	21.24% and 29.29%	80% and 75%	100%	8.33% and 21.05%	–
O=C(O)C(F)(F)F.O=C1NC(=O)/C(=C/c2c[nH]c(=O)c(-c3ccc(N4CCNCC4)nc3)c2)S1	7.41% and 20.63%	4.01% and 2.52%	88.47% and 81.61%	0% and 0.5%	6.36% and 2.78%	6.55% and 12.04%	92.59% and 79.37%	100% and 99.5%	7.52% and 15.87%	–
Cc1nc2ccc(Oc3ccc(F)cc3)cc2c(=O)n1C[C@H]1CCCN(C(C)C)C1.Cl	47% and 67%	15% and 17%	74% and 72%	11% and 22%	2% and 0%	60% and 69%	52% and 32%	88% and 78%	9%	62% and 58%

Same assay, conditions: human, 48 h, 10 µM, compound concentration 10 uM

SMILES	Total Cell Count
Cc1cnc(-c2cc(N3CCN(C(=O)CCS(C)(=O)=O)CC3)ncc2Cl)c(C)c1	753 and 576
Cc1nc2ccc(Oc3ccc(F)cc3)cc2c(=O)n1C[C@H]1CCCN(C(C)C)C1.Cl	754 and 459
